# Screens deposited in PubChem by Broad Institute.
# Compounds with a hit are over-represented: about 2.5% of the library has one in this group of screens.
# NSD2 HMT inh = NSD2 (human) methyltransferase inhibition; O96028; NSD2 peptide methylation, AlphaScreen, 120 min; hit rate 0.54% among 310,000; inhibition, % at 12.5 µM; AID 743445
# Target sequence (O96028 whole entry, looked up): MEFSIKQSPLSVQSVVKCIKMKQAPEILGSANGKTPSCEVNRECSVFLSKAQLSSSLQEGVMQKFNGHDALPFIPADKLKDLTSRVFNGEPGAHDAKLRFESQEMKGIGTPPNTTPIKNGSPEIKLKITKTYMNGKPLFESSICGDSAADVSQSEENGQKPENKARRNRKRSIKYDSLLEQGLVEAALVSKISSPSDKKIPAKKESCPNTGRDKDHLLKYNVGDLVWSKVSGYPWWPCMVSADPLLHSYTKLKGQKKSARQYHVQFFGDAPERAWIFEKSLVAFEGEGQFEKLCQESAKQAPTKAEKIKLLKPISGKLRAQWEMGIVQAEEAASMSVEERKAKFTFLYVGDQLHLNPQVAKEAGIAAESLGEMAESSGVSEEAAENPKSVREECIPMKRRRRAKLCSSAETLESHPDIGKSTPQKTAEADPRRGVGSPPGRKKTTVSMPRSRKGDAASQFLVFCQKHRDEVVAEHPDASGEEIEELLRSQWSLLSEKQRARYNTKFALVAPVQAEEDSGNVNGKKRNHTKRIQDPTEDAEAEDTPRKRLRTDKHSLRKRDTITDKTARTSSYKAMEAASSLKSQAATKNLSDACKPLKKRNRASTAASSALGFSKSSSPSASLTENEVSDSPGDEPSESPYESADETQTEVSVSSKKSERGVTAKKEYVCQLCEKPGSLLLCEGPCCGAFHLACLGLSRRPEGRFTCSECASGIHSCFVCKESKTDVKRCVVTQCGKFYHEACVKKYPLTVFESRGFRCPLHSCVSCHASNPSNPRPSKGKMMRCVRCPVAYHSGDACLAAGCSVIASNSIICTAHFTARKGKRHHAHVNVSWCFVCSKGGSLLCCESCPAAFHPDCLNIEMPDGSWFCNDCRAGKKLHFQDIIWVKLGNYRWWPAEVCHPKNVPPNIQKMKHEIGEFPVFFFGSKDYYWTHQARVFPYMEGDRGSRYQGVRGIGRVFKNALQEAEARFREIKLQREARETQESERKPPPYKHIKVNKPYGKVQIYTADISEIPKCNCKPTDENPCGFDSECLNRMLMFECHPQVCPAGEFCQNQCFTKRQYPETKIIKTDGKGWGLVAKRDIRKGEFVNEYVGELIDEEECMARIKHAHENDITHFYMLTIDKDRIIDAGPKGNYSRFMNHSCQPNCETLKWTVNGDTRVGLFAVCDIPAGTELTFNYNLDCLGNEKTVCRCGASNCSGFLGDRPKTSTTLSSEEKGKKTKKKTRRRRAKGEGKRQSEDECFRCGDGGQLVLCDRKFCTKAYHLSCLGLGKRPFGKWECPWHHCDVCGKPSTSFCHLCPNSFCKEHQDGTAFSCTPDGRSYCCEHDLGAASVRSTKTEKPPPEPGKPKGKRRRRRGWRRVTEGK
# SR-BI DiI inh = mouse SR-BI HDL lipid transfer inhibition | ldlA[mSR-BI] CHO cells, DiI-HDL uptake fluorescence, 3 h | inhibition, % at 12.5 µM | hit rate 0.96% among 320,000;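 active = mean replicate inhibition of at least 70% and a set share of replicates each scoring 70 or more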
# SR-BI DiI-HDL act = SR-BI HDL lipid transfer activation. hit rate 0.096% among 320,000. activation, % at 12.5 µM. AID 504775. CHO ldlA[mSR-BI] cells, DiI-HDL uptake fluorescence, 3 h; 100 = double the neutral-control signal;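 active = mean replicate activation of at least 60% and every replicate at or above 60%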
#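 Test system: SR-BI-overexpressing, LDLR-lacking CHO cells; Also added: labelled HDL, 10 µg/mL; Measured by: bottom-read cell fluorescence after medium removal, ex 550/em 595 nm; Timing: 3 h uptake period with compound, 37 °C; Buffer or medium: F12, 0.5% BSA, 25 mM HEPES; Doses: single compound concentration, delivered by pin transfer.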
# dFosB activator = mouse delta FosB homodimer activation. hit rate 0.99% among 340,000. AID 493131. purified delta FosB, TAMRA-CDK5 oligo fluorescence polarization; percent of positive-control signal above neutral wells. activation, % at 25 µM;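 active = mean activation above about 17%, with every replicate also reaching it, limit read from the data, passing the limit was not always enough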
# Dyrk1A ADPGlo = inhibitors of rat Dyrk1A kinase; ADP-Glo luminescence, NFATc1 peptide; inhibition, % at 12.5 µM; hit rate 0.43% among 310,000; AID 504441
# CDK5 inh = inhibitors of human CDK5/p35 kinase; Recombinant CDK5/p35, ADP-Glo luminescence, 60 min; AID 488839; Q00535+Q15078; inhibition, % at 10 µM; hit rate 0.01% among 330,000;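 active = highest replicate inhibition of at least 50% and at least 75% of replicates reaching 50%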
# AlphaScreen art = interferes with AlphaScreen signal, flagging NSD2 false positives | AID 1053174 | hit rate 9.4% among 1,500 | AlphaScreen artifact counterscreen, preloaded methylated H4 peptide | AC35, µM (series often up to 10 µM) | shares compounds with NSD2 HMT inh; call rule not given here
# Numbers stand for hits; n = inactive; x = no result shown; + = active, no number. Rule as the data show it, unless noted: active = inhibition above about 50%; inactive = the rest.
SMILES,NSD2 HMT inh,SR-BI DiI inh,SR-BI DiI-HDL act,dFosB activator,Dyrk1A ADPGlo,CDK5 inh,AlphaScreen art
O=C1CC(c2ccccc2Cl)=NN(c2ncnc3ccccc23)C1=O,n,n,n,n,n,n,x
COC1=C(c2ccccc2)C(=O)c2ccccc2C1=O,81,n,n,n,n,n,n
CCCCOc1ccc(-c2ncc(N)cn2)cc1,60,n,313,n,n,n,n
CC1CCCC(C)N1CC(O)Cn1c2ccccc2c2ccccc21 (stereo unspecified),n,x,x,n,n,n,x
COc1ccc(NC(=S)Nc2ccc3nsnc3c2)cc1,136.6,n,n,n,n,n,n
Cc1ccc(CCNC(=O)c2nnc(CS(=O)(=O)c3ccccc3)o2)cc1,x,n,n,n,n,n,x
CC1(C)CN(c2cccc(C#N)c2)C1=O,55.9,n,n,n,n,n,n
O=C(/C=C/c1ccco1)N(c1ccccn1)c1ccccn1,77,n,n,n,n,n,n
Cc1cc(C)n(CC(O)COc2c(C)cccc2C)n1 (stereo unspecified),55.1,n,n,n,n,n,n
CCOC(=O)c1cc(-c2ccc(F)cc2)nc2c1c(=O)[nH]c(=O)n2Cc1ccccc1,86.0,x,x,n,n,n,n
Cc1ccc(S(=O)(=O)/N=C2/NC(=O)/C(=C\c3cc(Br)cc(Br)c3O)S2)cc1,109,n,n,n,n,n,n
O=C(C[C@H]1C/C=C\C[C@@H](Cc2ccc(F)cc2)C(=O)OC[C@@H](Cc2c[nH]c3ccccc23)NC1=O)NCCO,x,n,n,n,n,n,x
COc1ccc(CNC(=O)CCC(=O)Nc2nnc(C(F)(F)F)s2)cc1,n,n,n,n,n,n,x
Cc1c(Cl)cccc1NC(=O)NCc1ccccn1,x,n,n,n,n,n,x
Cc1ccccc1CS(=O)(=O)CC(O)CN1CCCC1=O (stereo unspecified),129,n,n,n,n,n,n
Cc1ccc(S(=O)(=O)N2CCN(C(=O)C(F)(F)F)C2c2ccc(N(C)C)cc2)cc1 (stereo unspecified),121.8,x,x,n,n,n,n
CCOC(=O)c1cc(NC(=O)CN2CCCC2)cc(C(=O)OCC)c1,96,x,x,n,n,n,n
CCCCCCSc1ccc(-c2nc3ccc(Cl)cn3c2NCCCC)cc1OC,n,n,n,n,n,n,x
Cc1c(C(=O)Nc2ccc(Nc3ccccc3)cc2)cccc1[N+](=O)[O-],n,n,n,n,n,n,x
CN1/C(=C\C(=O)COC(=O)c2ccc(O)c(O)c2)C(C)(C)c2ccccc21,55.9,x,x,x,x,x,n
CCc1sc(C(=O)Nc2nc(C)cs2)cc1C,51,n,n,n,n,n,n
COc1ccc(C=C(c2nc3ccccc3s2)c2nc3ccccc3s2)cc1O,59,n,n,n,n,n,n
Cc1ccc(N2C(=O)N(CC(=O)Nc3cccc([N+](=O)[O-])c3C)C(=O)C2C)cc1 (stereo unspecified),92.0,n,n,n,n,n,n
Cc1onc(C(=O)N2CCN(C(c3ccc(F)cc3)c3ccc(F)cc3)CC2)c1[N+](=O)[O-],n,x,x,x,x,x,x
CC(C)(C)c1ccc(S(=O)(=O)NCC(=O)N2CCN(c3ncccn3)CC2)cc1,n,x,x,x,x,x,x
SMILES,NSD2 HMT inh,SR-BI DiI inh,SR-BI DiI-HDL act,dFosB activator,Dyrk1A ADPGlo,CDK5 inh,AlphaScreen art
CCn1c(SCC(=O)c2ccc(O)c(O)c2)nnc1-c1ccccc1OC,88.4,n,n,n,n,n,n
CCN1C(=O)[C@H]2[C@@H](c3ccc(-c4cccc(Cl)c4)c(OC)c3)N[C@@](C)(C(=O)OC)[C@H]2C1=O,x,n,n,n,n,n,x
CCOC(=O)c1ccccc1NC(=O)COC(=O)C(CC)Oc1ccccc1 (stereo unspecified),n,x,x,x,x,x,x
CCOC(=O)c1nc(C)nc(Sc2n[nH]c(-c3ccc(C(C)(C)C)cc3)n2)c1C,n,n,n,n,n,n,x
CNc1c(N)n(Cc2ccccc2)c(=O)[nH]c1=O,64,n,n,n,n,n,n
COc1ccc(C2CC(c3ccc(Cl)cc3)=NN2c2ccc(S(N)(=O)=O)cc2)cc1 (stereo unspecified),x,n,n,n,n,n,x
CCn1c(SCC(=O)NCc2ccccc2)nc2ccccc2c1=O,n,n,n,n,n,n,x
Cc1ccc(-c2cc3nc(-c4ccccc4)cc(N4CCC5(CC4)OCCO5)n3n2)cc1,n,n,n,n,n,n,x
Cc1ccc(S(=O)(=O)/N=C2/NC(=O)/C(=C/c3ccc(Br)o3)S2)cc1,70,n,n,n,n,n,n
COc1ccccc1N1CCN(CCCCOc2ccc(C)cc2C)CC1,n,n,n,n,n,n,x
CC1CN(C(=O)COC(=O)/C=C/c2ccccc2)CC(C)O1 (stereo unspecified),61,x,x,x,x,x,n
CN1c2ccccc2N(C)C1(C)c1ccccc1,54,n,n,n,n,n,n
Cc1[nH][nH]c(=O)c1C(c1ccc(-c2ccccc2C(=O)O)o1)c1c(C)[nH][nH]c1=O,78,n,n,n,n,n,n
O=C(COc1ccccc1O)NCCN1CCOCC1,52,x,x,n,n,n,n
C=CCn1c(SCC(=O)c2ccc(O)c(O)c2)nnc1-c1cccnc1,71.7,x,x,n,n,n,n
COc1ccc(N2CC(C(=O)NCCc3ccc(OC)c(OC)c3)CC2=O)cc1 (stereo unspecified),n,n,n,n,n,n,x
Nc1nc(CN2CCCCCC2)nc(Nc2ccccc2)n1,n,n,n,n,n,x,x
COc1ccc(-c2[nH]ncc2N=Nc2ccccc2)cc1,n,n,n,n,n,n,x
CCC(CC)c1nnc(NC(=O)CCS(=O)(=O)Cc2ccccc2)s1,61,n,n,n,n,n,n
Cc1nc([N+](=O)[O-])c(C(=O)OCc2ccccc2F)n1C,53.9,n,n,n,n,n,n
Cn1c(SCC(=O)N2c3ccccc3Sc3ccccc32)nc2ccccc21,n,n,n,n,n,n,x
CN(Cc1nc2ccccc2c(=O)[nH]1)C(=O)c1cc2c(s1)CCCCC2,52,n,n,n,n,n,n
COCCN(C(=O)CCC(=O)Nc1cc(C)on1)C(C(=O)NC(C)(C)C)c1ccccc1Cl (stereo unspecified),139.7,n,n,n,n,n,n
CCOC(=O)C1=C(CN2CCN(C(=O)c3ccco3)CC2)NC(=O)NC1c1ccc(Cl)cc1 (stereo unspecified),n,n,n,n,n,n,x
Cc1ccc(C(=O)C(C)OC(=O)c2cc(=O)[nH]c3ccccc23)cc1 (stereo unspecified),n,n,n,n,n,n,x
NC(c1csc(Nc2cc(Oc3ccccc3)ncn2)n1)c1ccccc1Cl (stereo unspecified),n,x,x,x,x,x,x
N#Cc1cc(-c2ccccc2)cnc1Sc1ccc(Cl)cc1,112,n,n,n,n,n,n
N=C1/C(=C\c2ccc(Br)o2)C(=O)N=C2SC(CC(=O)N3CCOCC3)=NN12,94,n,n,n,n,n,n
